Measured values taken from BindingDB's records for doi:10.1021/acs.jmedchem.0c00522 (Leiden University & Oncode Institute, 2020).

Tests used:
[1] = molecular target: T1, Phospholipase A and acyltransferase 2 (Homo sapiens, UniProt Q9NWW9); test: Inhibition of full-length C-terminal FLAG-tagged human PLAAT2 expressed in HEK293T cell lysate preincubated for 30 mins followed by MB064 addition and measured after 20 mins by SDS-PAGE based ABPP analysis
T1 sequence (Q9NWW9 whole entry): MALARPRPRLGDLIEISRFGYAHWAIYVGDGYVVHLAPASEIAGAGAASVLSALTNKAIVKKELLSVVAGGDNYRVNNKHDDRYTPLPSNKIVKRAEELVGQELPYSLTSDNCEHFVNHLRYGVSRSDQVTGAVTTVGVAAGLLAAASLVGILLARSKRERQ
How it was run: (§1)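 Dose–response competitive ABPP on cytosol only, from HEK293T overexpressing FLAG-tagged PLAAT. Inhibitor 30 min rt, then MB064 20 min rt. PLAAT2 0.25 μg/μL with 250 nM probe; PLAAT3 0.5 μg/μL with 250 nM; PLAAT4 and PLAAT5 1 μg/μL with 500 nM. Fluorescence normalized to Coomassie. IC50 from curves, reported as pIC50 ± SEM, n = 3.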

[2] = molecular target: T2, Phospholipase A and acyltransferase 5 (Homo sapiens, UniProt Q96KN8); test: Inhibition of full-length C-terminal FLAG-tagged human PLAAT5 expressed in HEK293T cell lysate preincubated for 30 mins followed by MB064 addition and measured after 20 mins by SDS-PAGE based ABPP analysis; how it was run: as §1
T2 sequence (Q96KN8 whole entry): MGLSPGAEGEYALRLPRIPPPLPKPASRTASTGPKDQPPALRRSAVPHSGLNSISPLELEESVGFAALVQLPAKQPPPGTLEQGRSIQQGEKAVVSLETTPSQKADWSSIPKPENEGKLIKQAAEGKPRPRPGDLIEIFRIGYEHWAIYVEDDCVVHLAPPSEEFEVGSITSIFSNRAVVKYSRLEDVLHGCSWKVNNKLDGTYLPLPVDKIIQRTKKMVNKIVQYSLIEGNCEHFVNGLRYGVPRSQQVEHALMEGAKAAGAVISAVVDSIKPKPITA

IC50 [1] [nM] | IC50 [2] [nM] | Structure (SMILES)
631 | 398 | O=C(CCc1ccc(Cl)cc1)C(=O)NCCc1ccccc1
158 | – | O=C(CCCc1ccccc1)C(=O)NCCc1ccc(Oc2ccc(C(F)(F)F)cn2)cc1
